Reference: ChEMBL document CHEMBL1145300, “Design, synthesis, and anti-inflammatory activity both in vitro and in vivo of new betulinic acid analogues having an enone functionality in ring A” (Bioorg Med Chem Lett, 2006)
The source made the active and inactive calls. The rule behind the calls is not given here.

Test system: RAW
Experiment: Inhibition of nitric oxide production in IFN-gamma stimulated RAW 264.7 cells
Format: functional, cell-based
Details: Mus musculus

| SMILES | IC50 [nM] | Activity |
| --- | --- | --- |
| C=C(C)[C@@H]1CC[C@]2(C(=O)n3ccnc3)CC[C@]3(C)C(CC[C@@H]4[C@@]5(C)C=C(C#N)C(=O)C(C)(C)[C@@H]5CC[C@]43C)[C@@H]12 (stereo partly drawn) | 30 |  |
| C=C(C)[C@@H]1CC[C@]2(C(=O)O)CC[C@]3(C)[C@H](CC[C@@H]4[C@@]5(C)CC[C@H](O)C(C)(C)[C@@H]5CC[C@]43C)[C@@H]12 |  | inactive |
| C=C(C)[C@@H]1CC[C@]2(C(=O)OC)CC[C@]3(C)C(CC[C@@H]4[C@@]5(C)C=C(C#N)C(=O)C(C)(C)[C@@H]5CC[C@]43C)[C@@H]12 (stereo partly drawn) | 30 |  |
| C=C(C)[C@@H]1CC[C@]2(C(=O)OC)CC[C@]3(C)C(CC[C@@H]4[C@@]5(C)C=C(C(=O)O)C(=O)C(C)(C)[C@@H]5CC[C@]43C)[C@@H]12 (stereo partly drawn) | 300 |  |
| C=C(C)[C@@H]1CC[C@]2(C(=O)O)CC[C@]3(C)C(CC[C@@H]4[C@@]5(C)C=C(C#N)C(=O)C(C)(C)[C@@H]5CC[C@]43C)[C@@H]12 (stereo partly drawn) | 200 |  |
| C=C(C)[C@@H]1CC[C@]2(C(=O)OC)CC[C@]3(C)C(CC[C@@H]4[C@@]5(C)C=C(C(=O)OC)C(=O)C(C)(C)[C@@H]5CC[C@]43C)[C@@H]12 (stereo partly drawn) | 600 |  |
| C=C(CF)[C@@H]1CC[C@]2(C(=O)OC)CC[C@]3(C)C(CC[C@@H]4[C@@]5(C)C=C(C(=O)O)C(=O)C(C)(C)[C@@H]5CC[C@]43C)[C@@H]12 (stereo partly drawn) | 300 |  |
| C=C(CO)[C@@H]1CC[C@]2(C(=O)OC)CC[C@]3(C)C(CC[C@@H]4[C@@]5(C)C=C(C(=O)O)C(=O)C(C)(C)[C@@H]5CC[C@]43C)[C@@H]12 (stereo partly drawn) | 900 |  |
| C=C(C)[C@@H]1CC[C@]2(C(=O)n3ccnc3C)CC[C@]3(C)C(CC[C@@H]4[C@@]5(C)C=C(C#N)C(=O)C(C)(C)[C@@H]5CC[C@]43C)[C@@H]12 (stereo partly drawn) | 50 |  |
| C=C(C)[C@@H]1CC[C@]2(C(N)=O)CC[C@]3(C)C(CC[C@@H]4[C@@]5(C)C=C(C#N)C(=O)C(C)(C)[C@@H]5CC[C@]43C)[C@@H]12 (stereo partly drawn) | 30 |  |
| C=C(CF)[C@@H]1CC[C@]2(C(=O)OC)CC[C@]3(C)C(CC[C@@H]4[C@@]5(C)C=C(C(=O)OC)C(=O)C(C)(C)[C@@H]5CC[C@]43C)[C@@H]12 (stereo partly drawn) | 300 |  |
| C=C(C)[C@@H]1CC[C@]2(C(=O)OCC)CC[C@]3(C)C(CC[C@@H]4[C@@]5(C)C=C(C#N)C(=O)C(C)(C)[C@@H]5CC[C@]43C)[C@@H]12 (stereo partly drawn) | 20 |  |
| C=C(C)[C@@H]1CC[C@]2(C(=O)N(C)C)CC[C@]3(C)C(CC[C@@H]4[C@@]5(C)C=C(C#N)C(=O)C(C)(C)[C@@H]5CC[C@]43C)[C@@H]12 (stereo partly drawn) | 30 |  |
| C=C(CO)[C@@H]1CC[C@]2(C(=O)OC)CC[C@]3(C)C(CC[C@@H]4[C@@]5(C)C=C(C(=O)OC)C(=O)C(C)(C)[C@@H]5CC[C@]43C)[C@@H]12 (stereo partly drawn) | 1000 |  |
| C=C(C)[C@@H]1CC[C@]2(C(=O)NC)CC[C@]3(C)C(CC[C@@H]4[C@@]5(C)C=C(C#N)C(=O)C(C)(C)[C@@H]5CC[C@]43C)[C@@H]12 (stereo partly drawn) | 50 |  |
| C=C(C)[C@@H]1CC[C@]2(C(=O)n3ccnc3CC)CC[C@]3(C)C(CC[C@@H]4[C@@]5(C)C=C(C#N)C(=O)C(C)(C)[C@@H]5CC[C@]43C)[C@@H]12 (stereo partly drawn) | 30 |  |

Target: T1, Heme oxygenase 1 (Mus musculus) (UniProt P14901)
T1 sequence (whole entry): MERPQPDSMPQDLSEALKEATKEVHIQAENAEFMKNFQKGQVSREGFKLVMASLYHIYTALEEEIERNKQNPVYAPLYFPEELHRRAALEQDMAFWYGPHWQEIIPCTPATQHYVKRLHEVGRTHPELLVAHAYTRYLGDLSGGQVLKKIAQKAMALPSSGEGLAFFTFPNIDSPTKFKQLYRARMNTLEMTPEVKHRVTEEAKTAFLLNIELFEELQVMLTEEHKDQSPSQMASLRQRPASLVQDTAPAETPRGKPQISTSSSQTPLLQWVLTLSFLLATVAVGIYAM
Experiment: Induction of liver HO1 in CD1 mouse at 2 uM, po after 6 hrs
Format: organism-based
Details: not given
How it was run: (§1)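 Male CD-1 mice, 3 per group, were given a single oral gavage of 2 μmole triterpenoid in DMSO. The read-out was heme oxygenase-1 (HO-1) induction in the liver.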

| SMILES | Activity |
| --- | --- |
| C=C(C)[C@@H]1CC[C@]2(C(=O)n3ccnc3)CC[C@]3(C)C(CC[C@@H]4[C@@]5(C)C=C(C#N)C(=O)C(C)(C)[C@@H]5CC[C@]43C)[C@@H]12 (stereo partly drawn) | Active |

Test system: Mus musculus
Experiment: Antiinflammatory activity in CD1 mouse at 2 uM, po
Format: functional, organism-based
Details: not given
How it was run: as §1

| SMILES | Activity |
| --- | --- |
| C=C(C)[C@@H]1CC[C@]2(C(=O)n3ccnc3)CC[C@]3(C)C(CC[C@@H]4[C@@]5(C)C=C(C#N)C(=O)C(C)(C)[C@@H]5CC[C@]43C)[C@@H]12 (stereo partly drawn) | Active |
